The text below walks through data of ChEMBL document CHEMBL1153564 (Antimicrob Agents Chemother, 2008).

In data set [1] the test system is Candida albicans. In words: Antifungal activity against Candida albicans 98-210 infected in neutropenic ICR/Swiss mouse candidiasis model assessed as dose required to maintain […] of 3.81 +/- 0.33 log10CFU per kidney administered intraperitoneally every 24 hrs up to 4 days measured per 24 hrs. In kind it is functional. Put shortly:
(§1)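 Neutropenic mice (cyclophosphamide sc on days −4, −1 and +2) were infected iv 2 h before therapy. Five total doses from 0.078 to 20 mg/kg/24 h were given ip q24h for 4 days, three mice per regimen. Kidney CFU were measured at the end of therapy. Static and 1-log-kill doses were derived from a Hill sigmoid dose-effect fit.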

Data set [2] has as its system Nakaseomyces glabratus. The data set is described as follows: Antifungal activity against Candida glabrata after 24 hrs by broth microdilution method. The format is functional. In short, it runs like this: (§2)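 Two end points were read against the drug-free control well: partial growth inhibition (the CLSI end point) and complete inhibition. Run in duplicate on four separate occasions; the value is the mean. Drug stock was made in DMSO and diluted in 0.9% NaCl.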
For orientation: Dilution methods test growth across graded concentrations, often in twofold steps.

In data set [3] the test system is Nakaseomyces glabratus. The data set is described as follows: Antifungal activity against Candida glabrata 34341 infected in neutropenic ICR/Swiss mouse candidiasis model assessed as dose required to maintain […] of 1.83 +/- 0.54 log10CFU per kidney administered intraperitoneally every 24 hrs up to 4 days measured per 24 hrs. In kind it is functional.
The test system of data set [4] is Nakaseomyces glabratus. In words: Antifungal activity against Candida glabrata 33616 assessed as partial growth inhibition after 24 hrs by CLSI end point method. In kind it is functional. The settings on record: Nakaseomyces glabratus, 33616, 24 h. In short, it runs like this: as §2
Data set [5] relates to Candida albicans. In words: Antifungal activity against Candida albicans K-1 infected in neutropenic ICR/Swiss mouse candidiasis model assessed as suppression of fungal regrowth at 1.25 mg/kg, ip administered 2 hrs postinfection as single dose by time-kill assay. In kind it is functional, organism-based. Set-up: dose 1.25 mg/kg. Put shortly:
(§3)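 Single ip dose of 1.25, 5 or 20 mg/kg given 2 h after iv infection of neutropenic mice. Groups of 3 treated and 3 control mice sampled at 1–24 h intervals over 96 h. Kidney homogenates plated on SDA, 24 h at 35°C. PAFE = time for treated burden to rise 1 log10 CFU/kidney after serum level fell below MIC, minus the same time in controls.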

Data set [6] deals with Serum. In words: Fraction unbound in Candida albicans K-1 infected neutropenic ICR/Swiss mouse serum at 5 mg/kg, ip administered 2 hrs postinfection as single dose. In kind it is ADME, organism-based. Set-up: dose 5 mg/kg, route intraperitoneal. The settings on record: in vivo.
For data set [7], the system named is Nakaseomyces glabratus. In words: Antifungal activity against Candida glabrata 570 assessed as partial growth inhibition after 24 hrs by CLSI end point method. In kind it is functional. The settings on record: Nakaseomyces glabratus, 570, 24 h. Put shortly: as §2
The subject of data set [8] is Candida tropicalis. In words: Antifungal activity against Candida tropicalis 98-234 infected in neutropenic ICR/Swiss mouse candidiasis model assessed as fungal count per kidney administered 2 hrs postinfection measured up to 48 hrs. The format is functional. Put shortly: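 Untreated neutropenic ICR/Swiss female mice infected iv via lateral tail vein (0.1 ml, 6.1 ± 0.51 log10 CFU/ml); kidneys homogenised, serially diluted 1:10 and plated on SDA, counted after 24 h at 35°C; growth in kidneys over 48 h, mean CFU per kidney of three mice, detection limit 100 CFU/ml.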

In data set [9] the test system is Candida albicans. In words: Antifungal activity against Candida albicans K-1 assessed as partial growth inhibition after 24 hrs by CLSI end point method. In kind it is functional. The following applies: K-1, 24 h. Put shortly: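 CLSI M27-A2 broth dilution. Two end points read against the drug-free control well: partial inhibition (CLSI end point) and complete inhibition. Run in duplicate on four separate occasions; value is the mean. Drug stock in DMSO, diluted in 0.9% NaCl.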

Data set [10] in a line: AUC (0 to infinity) in serum of neutropenic ICR/Swiss mouse candidiasis model at 80 mg/kg, ip by reverse-phase high-pressure liquid chromatography. The format is ADME, organism-based. Further details: time infinity, dose 80 mg/kg, route intraperitoneal. In short, it runs like this:
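Single ip dose in 0.2 ml to infected neutropenic mice. Serum from groups of three isoflurane-anaesthetised mice at 1, 4, 8, 12, 24 and 48 h, stored −80°C. Drug measured by reverse-phase HPLC with fluorescence detection against loratadine internal standard (calibration 10–50,000 ng/ml). Noncompartmental analysis; AUC by trapezoidal rule.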

For data set [11], the system named is Nakaseomyces glabratus. In words: Antifungal activity against Candida glabrata 5376 infected in neutropenic ICR/Swiss mouse candidiasis model assessed as reduction of […] in kidney at 1.25 mg/kg, ip administered 2 hrs postinfection as single dose measured within 1 to 4 hrs post dosing by time-kill assay. Set-up: dose 1.25 mg/kg. In kind it is functional, organism-based. Put shortly: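 Neutropenic mice given a single ip dose (1.25, 5 or 20 mg/kg) 2 h after tail-vein infection. Kidneys from 3 mice per time point collected nine times over 96 h. Homogenates serially diluted 1:10 and plated on SDA, 24 h at 35°C. Detection limit 100 CFU/ml.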

The test system of data set [12] is Candida tropicalis. The data set is described as follows: Antifungal activity against Candida tropicalis 98-234 assessed as partial growth inhibition after 24 hrs by CLSI end point method. The format is functional. The following applies: 98-234, 24 h.
In data set [13] the test system is Candida albicans. The data set is described as follows: Antifungal activity against Candida albicans K-1 infected in neutropenic ICR/Swiss mouse candidiasis model assessed as dose required for 1-log10 reduction in […] per kidney administered intraperitoneally once every 96 hrs measured per 96 hrs. The format is functional. Put shortly:
(§4)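 Neutropenic mice were infected iv with C. albicans K-1 2 h before therapy. Total doses of 1.25, 5, 20, 80 and 320 mg/kg/96 h were split into 1, 2, 4 or 6 ip doses (q96h, q48h, q24h, q16h), three mice per regimen. Effect is the log10 CFU/kidney relative to untreated controls at 96 h. Static and 1-log doses were taken from a Hill model fit.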

Data set [14] relates to Candida albicans. In words: Antifungal activity against Candida albicans after 24 hrs by broth microdilution method. In kind it is functional.
For data set [15], the system named is Nakaseomyces glabratus. The data set is described as follows: Antifungal activity against Candida glabrata 5376 infected in neutropenic ICR/Swiss mouse candidiasis model assessed as dose required for 1-log10 reduction in […] per kidney administered intraperitoneally every 48 hrs up to 4 days measured per 96 hrs. The format is functional. In short, it runs like this:
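Neutropenic ICR/Swiss mice infected i.v. with the strain; therapy began 2 h later. Total doses of 1.25–320 mg/kg/96 h were given i.p. as 1, 2, 4 or 6 doses (q96h, q48h, q24h, q16h), three mice per regimen. Kidney CFU were counted after 4 days. Effect is the change from untreated controls at the end of therapy.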

Data set [16] concerns Candida albicans. In words: Antifungal activity against Candida albicans 580 infected in neutropenic ICR/Swiss mouse candidiasis model assessed as dose required to maintain […] of 3.81 +/- 0.33 log10CFU per kidney administered intraperitoneally every 24 hrs up to 4 days measured per 24 hrs. In kind it is functional. In short, it runs like this:
as §1

The subject of data set [17] is Candida albicans. The data set is described as follows: Antifungal activity against Candida albicans K-1 infected in neutropenic ICR/Swiss mouse candidiasis model assessed as prolongation of fungal growth suppression at 1.25 mg/kg, ip administered 2 hrs postinfection as single dose by time-kill assay. The format is functional. The following applies: route intraperitoneal. In short, it runs like this: as §3

The subject of data set [18] is Candida albicans. The data set is described as follows: Antifungal activity against Candida albicans K-1 infected in neutropenic ICR/Swiss mouse candidiasis model assessed as […] burden per kidney administered intraperitoneally every 24 hrs up to 4 days measured per 96 hrs. The format is functional. The following applies: K-1, Kidney, ip. Put shortly:
as §4

In data set [19] the test system is Candida tropicalis. The data set is described as follows: Antifungal activity against Candida tropicalis 98-234 assessed as complete growth inhibition after 24 hrs by CLSI end point method. The settings on record: 98-234, 24 h. The format is functional.
Data set [20] concerns Nakaseomyces glabratus. The data set is described as follows: Antifungal activity against Candida glabrata 5592 infected in neutropenic ICR/Swiss mouse candidiasis model assessed as dose required for 1-log10 reduction in […] per kidney administered intraperitoneally every 24 hrs up to 4 days measured per 24 hrs. In kind it is functional. In short, it runs like this:
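Neutropenic mouse disseminated candidiasis, with i.p. therapy starting 2 h after i.v. infection. Five total doses of 0.078–20 mg/kg/24 h were given q24h for 4 days, three mice per dose. Kidney CFU were counted at the end and compared with untreated controls. The dose giving a 1 log10 CFU/kidney reduction was derived from the sigmoid Hill dose–effect model.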

The structures appear in SMILES notation. Converted amounts (≈) assume the structure as drawn. The source made the active and inactive calls. The rule behind the calls is not given here. Starred links: 1 amine or outer side, 2 acyl side, 3 side chain; linkers in the order of their positions; H or OH if unused. Positions of bridges follow the written chain, without caps; N, C: chain ends. Non-standard residues stand in square brackets, D forms with d. Residues, ends and D or L forms follow the SMILES beside them. *: point of attachment. pTerphenylCO(4''-OnC5H11) = CCCCCOc1ccc(-c2ccc(-c3ccc(C(=O)*)cc3)cc2)cc1; Orn(4R-OH,5R-OH) = O=C([C@H](C[C@@H](O)[C@@H](O)N[*:3])N[*:1])[*:2]; hTyr(3S-OH,4S-OH) = N[C@H](C(=O)O)[C@H](O)[C@@H](O)c1ccc(O)cc1; Pro(3S-OH,4S-Me) = C[C@H]1CN[C@H](C(=O)O)[C@H]1O; Hyp = O=C(O)[C@@H]1C[C@@H](O)CN1

By MIC90 is commonly meant the lowest concentration that inhibits either 90% of growth or 90% of the strains tested, depending on the study. Read a high MIC90 as weaker potency. A word on the MIC: it is the least concentration at which growth counts as inhibited. One may read the AUC(0-inf) as the area under the concentration-time curve extrapolated to infinity. For orientation: ED50 means the dose at which the effect has come halfway, by size or by number of responders. Turning to `CCCCCOc1ccc(-c2ccc(-c3ccc(C(=O)N[C@H]4C[C@@H](O)[C@@H](O)NC(=O)[C@@H]5[C@@H](O)[C@@H](C)CN5C(=O)[C@H]([C@@H](C)O)NC(=O)[C@H]([C@H](O)[C@@H](O)c5ccc(O)cc5)NC(=O)[C@@H]5C[C@@H](O)CN5C(=O)[C@H]([C@@H](C)O)NC4=O)cc3)cc2)cc1` [ANIDULAFUNGIN] ({pTerphenylCO(4''-OnC5H11)}-[Orn(4R-OH,5R-OH)]T[Hyp][hTyr(3S-OH,4S-OH)]T[Pro(3S-OH,4S-Me)]; lactam 1-C), the Activity in [1] turned out to be 3.37 mg/kg; in data set [3], 6.9 mg/kg; in data set [13] it was 4.97 mg/kg; in data set [15], 27.4 mg/kg; in data set [16], 0.94 mg/kg; in data set [17] it was 56 h. Moreover, the Activity in [20] came to 11.8 mg/kg. The MIC90 came out at 0.12 µg/mL (≈ 0.105 µM) in [2] and 0.06 µg/mL (≈ 0.0526 µM) in [14]. Besides, the MIC in data set [4] is 1 µg/mL (≈ 0.877 µM); in data set [7] it was 0.03 µg/mL (≈ 0.0263 µM); in data set [9], 0.015 µg/mL (≈ 0.0132 µM); in data set [12], 0.015 µg/mL (≈ 0.0132 µM); in [19] it was 0.12 µg/mL (≈ 0.105 µM). In addition, the outcome in data set [5] and in data set [11] was Active. Also, the Fu in data set [6] worked out at 1%. Further, in data set [8], the log10cfu amounted to 3.84. For the same molecule, the AUC(0-inf) in [10] was 1980 µg·h/mL. In addition, the ED50 in data set [18] was found to be 3.5 mg/kg.
